Measurements as given in ChEMBL document CHEMBL1759837, “Studies on chemical modification and biology of a natural product, gambogic acid (III): determination of the essential pharmacophore for biological activity” (Eur J Med Chem, 2011).
pIC50: −log10 of the molar value.

Key:
Mus musculus = assay: Toxicity in Kunming mouse xenografted with human HepG2 cells assessed as change in body weight at 20 mg/kg, iv administered 24 hrs after tumor implantation one dose per two day for total of four treatment measured after 24 hrs last postdose (reference value: 20.90 +/- 1.29 g); conditions: in vivo
SMMC-7721 = assay: Antiproliferative activity against human SMMC7721 cells after 24 hrs by MTT assay; assay type: functional, cell-based; conditions: SMMC-7721, 24 h
Summary of the method: (§1)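 Cells grown at 37 °C in humidified 5% CO2 with benzylpenicillin and streptomycin. Compounds came from 0.01 mol/L DMSO stocks and were tested at eight two-fold dilutions in triplicate, with medium-only controls, for 24 h. MTT absorbance was read at 570 nm. Survival = A_treatment/A_control × 100. IC50 is the concentration giving 50% viability inhibition, as the mean of two separate experiments.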

[1] = system: Heps hepatoma (Mus musculus); assay: Antitumor activity against murine Heps hepatoma cells transplanted in Kunming mouse assessed as tumor growth inhibition at 20 mg/kg, iv administered 24 hrs after tumor implantation one dose per two day for total of four treatment measured after 24 hrs last postdose relative to control
BGC-823 = assay: Antiproliferative activity against human BGC823 cells after 24 hrs by MTT assay; assay type: functional, cell-based; conditions: BGC-823, 24 h
Summary of the method: as §1

MCF7 = assay: Antiproliferative activity against human MCF7 cells after 24 hrs by MTT assay; assay type: functional, cell-based; conditions: MCF7, 24 h
Summary of the method: as §1

HepG2 = assay: Antiproliferative activity against human HepG2 cells after 24 hrs by MTT assay; assay type: functional, cell-based; conditions: HepG2, 24 h
Summary of the method: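 Tetrazolium MTT viability test; cells exposed to compound 24 h, absorbance read at 570 nm. Survival ratio = A treated / A control × 100%; IC50 is the concentration giving 50% loss of viability. Eight concentrations in two-fold dilutions, triplicate wells, mean of two separate experiments. Compounds dissolved in DMSO (0.01 mol/L stock); control wells received medium only.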

| SMILES | Activity (Mus musculus) | pIC50 (SMMC-7721) | inhibition in vivo at 20 mg/kg [1] | pIC50 (BGC-823) | pIC50 (MCF7) | pIC50 (HepG2) |
| --- | --- | --- | --- | --- | --- | --- |
| CC(C)=CCC[C@]1(C)C=Cc2c(O)c3c(c(CC=C(C)C)c2O1)O[C@]12C(=C[C@@H]4C[C@H]1C(C)(C)O[C@@]2(C/C=C(/C)C(=O)O)C4=O)C3=O [GAMBOGIC ACID] | 27.6 g | 5.49 | 45.3% | 5.63 | 5.66 |  |
| CC(C)=CCC12OC(C)(C)C3CC(C=C4C(=O)CC(C)OC431)C2=O (stereo not drawn) |  | 3.83 |  | 4.09 | 4.17 | 4.02 |
| CC(C)=CCC12OC(C)(C)C3CC(C=C4C(=O)c5ccccc5OC431)C2=O (stereo not drawn) |  | 4.98 |  | 4.69 | 4.86 | 5.17 |
